Source: ChEMBL document CHEMBL5033991, “Targeting the FtsZ Allosteric Binding Site with a Novel Fluorescence Polarization Screen, Cytological and Structural Approaches for Antibacterial Discovery” (J Med Chem, 2021)
In brackets after ≈: the same amount, converted by molar mass. Activity calls are given as the source filed them. No cut-off for these calls is given here.

Columns and labels:
[1] = biological target: T1, Cell division protein FtsZ (Bacillus subtilis) (UniProt A5Z1V5); experiment: Competitive binding affinity to Bacillus subtilis FtsZ at 10 uM in presence of PC190723 by fluorescence anisotropy analysis
T1 sequence (whole entry): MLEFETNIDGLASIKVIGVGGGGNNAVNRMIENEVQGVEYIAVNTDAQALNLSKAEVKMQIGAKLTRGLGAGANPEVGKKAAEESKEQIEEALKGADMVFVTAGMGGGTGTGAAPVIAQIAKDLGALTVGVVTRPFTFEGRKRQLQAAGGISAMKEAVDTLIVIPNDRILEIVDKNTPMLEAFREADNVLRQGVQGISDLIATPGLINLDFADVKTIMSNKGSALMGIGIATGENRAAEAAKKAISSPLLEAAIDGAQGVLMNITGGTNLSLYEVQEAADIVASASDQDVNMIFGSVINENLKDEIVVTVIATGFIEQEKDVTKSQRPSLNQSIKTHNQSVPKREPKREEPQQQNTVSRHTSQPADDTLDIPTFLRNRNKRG
Procedure, shortened: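 Probe (10 μM) in buffer mixed with unassembled BsFtsZ (10 μM), then GMPCPP (0.1 mM). Polymerization started with MgCl2 (10 mM), anisotropy read 5–10 min later. PC190723 (10 μM) then added to displace probe, with anisotropy read 5 min after. Measured at 25 °C in an L-format spectrofluorometer at each probe's excitation/emission maxima.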

[2] = biological target: T1, Cell division protein FtsZ (Bacillus subtilis); experiment: Binding affinity to Bacillus subtilis FtsZ polymer assessed as dissociation constant by fluorescence anisotropy analysis
[3] = biological target: T2, Cell division protein FtsZ (Bacillus subtilis, UniProt A5Z1V5); experiment: Displacement of free fluorescent probe from inter domain cleft of stabilized Bacillus subtilis FtsZ assessed as dissociation constant in presence of GMPCPP by fluorescence anisotropy analysis
T2 sequence (A5Z1V5 whole entry): T1 sequence (whole entry)
Procedure, shortened: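 BsFtsZ polymers assembled in HEPES buffer pH 6.8 with 10 mM MgCl2 and GMPCPP, cross-linked with 0.15% glutaraldehyde, quenched with NaBH4. Competitor titrated into 7–8 μM polymers plus (S)-2 (3 μM) or 2–3 μM polymers plus (R)-5 (3 μM), 0.1 mM GMPCPP, 25 °C. Initial probe bound fraction 0.4–0.5; KD numerically fitted by competition model; mean ± SEM.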

IMR-90 = experiment: Cytotoxicity against human IMR-90 cells assessed as reduction in cell viability at MIC measured after 48 hrs by MTT assay; type: cell-based; conditions: imr-90, 48 h
[4] = biological target: T1, Cell division protein FtsZ (Bacillus subtilis); experiment: Binding affinity to Bacillus subtilis FtsZ assessed as decrease in fluorescence anisotropy values at 20 to 200 uM by fluorescence anisotropy analysis; conditions: dose 20-200 µM
Procedure, shortened: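 Screen: probe (S)-2 (3 μM) with glutaraldehyde-cross-linked BsFtsZ-GMPCPP polymers (8 μM binding sites), each compound at 20 and 200 μM; raw anisotropy compared with partially bound probe, free probe and DMSO vehicle controls (2%, 4%). Hits checked for total intensity changes and with replicates lacking FtsZ.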

Bacillus subtilis [5] = experiment: Inhibition of Bacillus subtilis cell division assessed as induction of filamentous phenotype at 25 to 100 uM incubated for 1.5 hrs by fluorescence microscopic analysis; type: functional, organism-based; conditions: dose 25-100 µM
Procedure, shortened: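 B. subtilis grown in cation-adjusted Mueller–Hinton broth to A600 0.1–0.2, then treated 1.5 h with fluorescent benzamide probe. Cells imaged by fluorescence microscopy using the probe's own fluorescence; filamentous phenotype scored as division inhibition.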

Bacillus subtilis [6] = experiment: Antimicrobial activity against Bacillus subtilis 168 assessed as inhibition of cell division incubated for 1.5 hrs by phase contrast microscopic analysis; type: functional
Procedure, shortened: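 B. subtilis 168 grown in cation-adjusted Mueller–Hinton broth at 37 °C to A600 0.1–0.2, then incubated with compound or DMSO vehicle. Cells observed by microscopy and cell lengths measured; division inhibition expressed as minimal division inhibitory concentration.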

[7] = system: Staphylococcus epidermidis; experiment: Antimicrobial activity against Staphylococcus epidermidis assessed as inhibition of bacterial growth by CLSI based broth macrodilution method; type: functional
Procedure, shortened: (§1)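 Cells grown in cation-adjusted Mueller–Hinton broth at 37 °C to A600 0.1–0.2, then exposed to compound or DMSO vehicle. MIC by broth macrodilution as the lowest concentration inhibiting growth.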

[8] = system: Staphylococcus haemolyticus; experiment: Antimicrobial activity against Staphylococcus haemolyticus assessed as inhibition of bacterial growth by CLSI based broth macrodilution method; type: functional; procedure, shortened: as §1
[9] = biological target: T1, Cell division protein FtsZ (Bacillus subtilis); experiment: Inhibition of GFP-tagged FtsZ in Bacillus subtilis SU570 assessed as delocalization into punctate foci at 0.2 uM incubated for 1.5 hrs; conditions: dose 200.0 µM, in the assay text read “0.2 mM” for “0.2 uM”
Procedure, shortened: (§2)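 B. subtilis SU570 expressing FtsZ-GFP grown in cation-adjusted Mueller–Hinton broth at 30 °C to A600 0.1–0.2, then grown 1.5 h with compound or DMSO vehicle. FtsZ-GFP localization (Z-rings, foci) assessed by fluorescence microscopy.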

[10] = biological target: T1, Cell division protein FtsZ (Bacillus subtilis); experiment: Inhibition of GFP-tagged FtsZ in Bacillus subtilis SU570 assessed as induction of irregular shaped z-ring formation at 0.2 uM incubated for 1.5 hrs; conditions: dose 200.0 µM, in the assay text read “0.2 mM” for “0.2 uM”; procedure, shortened: as §2
Bacillus subtilis [11] = experiment: Inhibition of Bacillus subtilis 168 cell division at 0.75 mM measured after 3 hrs by phase-contrast microscopic analysis; type: functional, organism-based
Procedure, shortened: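 B. subtilis 168 grown in CAMHB at 37 °C to A600 0.1–0.2, exposed 3 h to compound or DMSO; cell lengths measured from phase-contrast images (n ≥ 30 cells).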

[12] = biological target: T1, Cell division protein FtsZ (Bacillus subtilis); experiment: Induction of Bacillus subtilis FtsZ polymerization at 0.1 mM measured after 5 to 10 mins by fluorescence anisotropy analysis; conditions: time 5-10 min

Question: How did the Activity [1] turn out when `NC(=O)c1c(F)ccc(OCCNc2ccc([N+](=O)[O-])c3nonc23)c1F` was run?
Answer: The Activity was “Active”.

Question: `NC(=O)c1c(F)ccc(OCc2nc3cc(Cl)cnc3s2)c1F` was tested. Which Activity [2] did it give?
Answer: The Activity was under 0.1 µM.

Question: And the Kd [3]?
Answer: Its Kd is under 100 nM.

Question: With `NC(=O)c1c(F)ccc(OCc2cccc(C(F)(F)F)c2)c1F` as the compound, how does the Activity (IMR-90) read?
Answer: Its Activity is “Non-Toxic”.

Question: Which Activity [1] does the source give for `CCCCCC(CNc1ccc([N+](=O)[O-])c2nonc12)Oc1ccc(F)c(C(N)=O)c1F` (centres undefined) here?
Answer: Its Activity is “inactive”.

Question: With `O=C(Oc1cc(OC(=O)c2cc(O)cc(O)c2)c2ccccc2c1)c1ccc(O)c(O)c1` as the compound, how does the Activity [4] read?
Answer: Its Activity is “Active”.

Question: For `CCCCCCCCC(CNc1ccc([N+](=O)[O-])c2nonc12)Oc1ccc(F)c(C(N)=O)c1F` (centres undefined), which Activity [1] is on record?
Answer: Its Activity is “inactive”.

Question: For `CCC[C@H](COc1ccc(F)c(C(N)=O)c1F)Nc1ccc([N+](=O)[O-])c2nonc12`, which inhibition (Bacillus subtilis [5]) is on record?
Answer: Its inhibition is “Active”.

Question: `NC(=O)c1c(F)ccc(OCCNc2cccc(C(F)(F)F)c2)c1F` was tested. Which Activity (IMR-90) did it give?
Answer: The Activity was “Non-Toxic”.

Question: `NC(=O)c1cccc(NCc2cccc(Cl)c2)c1` was tested. Which Activity [4] did it give?
Answer: Its Activity is “inactive”.

Question: Which inhibition (Bacillus subtilis [5]) does the source give for `CCC[C@@H](CNc1ccc([N+](=O)[O-])c2nonc12)Oc1ccc(F)c(C(N)=O)c1F` here?
Answer: The inhibition was “Active”.

Question: How did the inhibition (Bacillus subtilis [5]) turn out when `CCC[C@@H](COc1ccc(F)c(C(N)=O)c1F)Nc1ccc([N+](=O)[O-])c2nonc12` was run?
Answer: The inhibition was “Active”.

Question: With `FC(F)(F)c1cccc(COc2cccc(-c3ncc[nH]3)c2)c1` as the compound, how does the MIC (Bacillus subtilis [6]) read?
Answer: Its MIC is 50 µM (≈ 15.9 µg/mL).

Question: `CCC[C@H](COc1ccc(F)c(C(N)=O)c1F)Nc1cccc(C(F)(F)F)c1` was tested. Which Activity (IMR-90) did it give?
Answer: Its Activity is “Non-Toxic”.

Question: `Oc1ccc(/C=C/c2cc(O)cc(O)c2)cc1` was tested. Which Activity [4] did it give?
Answer: The Activity was “inactive”.

Question: `Clc1cccc(COc2cccc(-c3ncc[nH]3)c2)c1` was tested. Which MIC (Bacillus subtilis [6]) did it give?
Answer: The MIC was 50 µM (≈ 14.2 µg/mL).

Question: With `NC(=O)c1c(F)ccc(OCc2cccc(Cl)c2)c1F` as the compound, how does the Activity (IMR-90) read?
Answer: Its Activity is “Non-Toxic”.

Question: With `CCC[C@H](CNc1ccc([N+](=O)[O-])c2nonc12)Oc1ccc(F)c(C(N)=O)c1F` as the compound, how does the inhibition (Bacillus subtilis [5]) read?
Answer: The inhibition was “inactive”.

Question: Which Activity [4] does the source give for `CN(Cc1cccc(Cl)c1)c1ccc(C(N)=O)cc1` here?
Answer: Its Activity is “inactive”.

Question: With `NC(=O)c1ccc(NCc2cccc(Cl)c2)cc1` as the compound, how does the Activity [4] read?
Answer: The Activity was “inactive”.

Question: With `CC1=CC(=O)c2c(O)cccc2C1=O` as the compound, how does the Activity [4] read?
Answer: The Activity was “inactive”.

Question: Which MIC (Bacillus subtilis [6]) does the source give for `NC(c1cccc(OCc2cccc(Cl)c2)c1)C(F)(F)F` (centres undefined) here?
Answer: The MIC was 250 µM (≈ 78.9 µg/mL).

Question: Which MIC [7] does the source give for `CCCC(COc1ccc(F)c(C(N)=O)c1F)Nc1cccc(C(F)(F)F)c1` (racemic) here?
Answer: Its MIC is 50 µM (≈ 20.1 µg/mL).

Question: What about the MIC [8] of the same compound?
Answer: Its MIC is 50 µM (≈ 20.1 µg/mL).

Question: `O=C(O)C(=O)c1cn(Cc2ccccc2)c2ccc(-c3ccc(OC(F)(F)F)cc3)cc12` was tested. Which Activity [4] did it give?
Answer: Its Activity is “inactive”.

Question: Which Activity [1] does the source give for `CCCC(COc1ccc(F)c(C(N)=O)c1F)Nc1ccc([N+](=O)[O-])c2nonc12` (centres undefined) here?
Answer: Its Activity is “Active”.

Question: How did the Activity [1] turn out when `CCCC(CNc1ccc([N+](=O)[O-])c2nonc12)Oc1ccc(F)c(C(N)=O)c1F` (centres undefined) was run?
Answer: Its Activity is “Active”.

Question: Which inhibition [9] does the source give for `CN(Cc1cccc(Cl)c1)c1cccc(C(N)=O)c1` here?
Answer: Its inhibition is “Active”.

Question: And the inhibition [10]?
Answer: The inhibition was “Active”.

Question: And the Activity [4]?
Answer: Its Activity is “inactive”.

Question: What about the inhibition (Bacillus subtilis [11]) of the same compound?
Answer: The inhibition was “Active”.

Question: For `CCN(CC)CCNc1nc(/C=C/c2ccc(Cl)cc2)nc2cc3ccccc3cc12`, which Activity [4] is on record?
Answer: The Activity was “inactive”.

Question: `O=C(O)CCN(Cc1ccccc1)Cc1cccc(Sc2ccccc2)c1` was tested. Which Activity [4] did it give?
Answer: Its Activity is “inactive”.

Question: For `Nc1nc2c(ncn2[C@@H]2O[C@H](CO[P@@](=O)(O)C[P@@](=O)(O)OP(=O)(O)O)[C@@H](O)[C@H]2O)c(=O)[nH]1`, which Activity [12] is on record?
Answer: Its Activity is “Active”.
